Measured values from PubChem BioAssay.
The source made the active and inactive calls.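 The calls were made as follows: active = calcium signal ratio cut to more than 3 SD under the fully stimulated control mean yet still positive, in both repeats and the primary screen; inactive = the rest.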

Biological target: Short transient receptor potential channel 4 (Mus musculus) (UniProt Q9QUQ5)
Test: blockers of DAMGO-evoked TRPC4 calcium flux – cell-based, second round, Fluo4, HEK293 TRPC4beta/mu-opioid, 1 µM, confirmation (AID 2637)
Conditions: at 1 µM
Method in brief: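 Also added: sequential submaximal then maximal DAMGO stimulation; system: TRPC4beta/mu-opioid receptor HEK293 cells; compound: one dose, 1 µM final; signal: kinetic Fluo4 Ca2+ fluorescence reading; benchmarks: ECmax and compound-free wells; repeats: two replicates; times: Fluo4 loading 45 min at room temperature, compound 110 s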

Chain of Short transient receptor potential channel 4 (Mus musculus) (Q9QUQ5 whole entry, looked up): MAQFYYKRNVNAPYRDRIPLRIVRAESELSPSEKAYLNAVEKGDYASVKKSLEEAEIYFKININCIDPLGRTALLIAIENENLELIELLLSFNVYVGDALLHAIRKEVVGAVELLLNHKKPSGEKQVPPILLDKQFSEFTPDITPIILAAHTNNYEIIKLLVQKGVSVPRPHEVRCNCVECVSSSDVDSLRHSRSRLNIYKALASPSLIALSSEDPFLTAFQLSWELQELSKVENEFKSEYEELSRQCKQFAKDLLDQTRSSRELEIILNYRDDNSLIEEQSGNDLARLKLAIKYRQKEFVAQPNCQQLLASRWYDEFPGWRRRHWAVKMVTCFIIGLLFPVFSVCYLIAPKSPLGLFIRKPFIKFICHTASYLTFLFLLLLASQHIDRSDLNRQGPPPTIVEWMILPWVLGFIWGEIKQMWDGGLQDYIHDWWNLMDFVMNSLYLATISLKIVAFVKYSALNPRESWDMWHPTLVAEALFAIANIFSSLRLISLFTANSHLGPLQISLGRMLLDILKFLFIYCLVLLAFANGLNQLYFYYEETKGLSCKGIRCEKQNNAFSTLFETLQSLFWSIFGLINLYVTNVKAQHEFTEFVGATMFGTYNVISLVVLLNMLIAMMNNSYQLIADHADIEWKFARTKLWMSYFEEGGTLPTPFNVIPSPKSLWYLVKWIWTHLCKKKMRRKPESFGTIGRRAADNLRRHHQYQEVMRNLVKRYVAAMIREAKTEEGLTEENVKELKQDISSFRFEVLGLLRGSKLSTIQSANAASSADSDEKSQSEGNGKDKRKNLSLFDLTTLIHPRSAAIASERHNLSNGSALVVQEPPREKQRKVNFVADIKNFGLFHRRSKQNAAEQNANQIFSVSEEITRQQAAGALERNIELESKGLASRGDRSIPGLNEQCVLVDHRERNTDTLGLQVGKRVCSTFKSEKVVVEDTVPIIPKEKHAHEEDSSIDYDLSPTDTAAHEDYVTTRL

outcome, inactive:
Fc1ccc(-c2nnc(CN3CCN(c4ncc(C(F)(F)F)cc4Cl)CC3)o2)cc1
CCN1CCN(c2ccc(S(=O)(=O)N3CCCCC3)cc2NC(=O)COc2ccccc2)CC1
CC1CC(C)CN(CCCNC(=O)c2nn(C)c3c2CS(=O)(=O)c2ccccc2-3)C1 (centres undefined)
Cc1ccc(/C=N\NC(=O)C2COc3cc4ccccc4cc3O2)o1 (centres undefined)
Cc1cccc(C)c1OCC(O)CN (centres undefined)
CCn1cc(CN2CCCC(C(=O)Nc3ccc(-c4nc5ccccc5[nH]4)cc3)C2)c(C)n1 (centres undefined)
CC(C)(C)c1cc(Cl)ccc1OCCn1ccnc1
CC(C)c1ccc(NC(=S)N(C)CCc2ccccn2)cc1
CCCC(=O)NC(C)C(c1cccs1)N1CCN(c2ccccc2)CC1 (centres undefined)
Cc1ccc2oc(=O)c3cnn(CC(=O)NC4CCN(Cc5ccccc5)CC4)c3c2c1
O=C(CCc1ccccc1)NNC(=S)NC(=O)c1ccc(Cl)cc1
C=CCn1c(CCNC(=O)c2ccco2)nc2ccccc21
Cc1sc2nc(CSc3ccccc3)nc(NCCN(C)C)c2c1C
O=C(CNS(=O)(=O)c1ccc2ccccc2c1)NCCc1ccccn1
COc1ccc(-c2cc(C#N)nc(N3CCNCC3)n2)cc1
Cc1ccc(C)c(OCCCCn2ccnc2)c1
CCCN(CCC)CCNC(=S)Nc1ccc2nc3n(c(=O)c2c1)CCCCC3
Cc1cccc(NC(=S)NCC(c2cccnc2)N(C)C)c1 (centres undefined)
COc1ccc(/C=C/CN2CCCC(C(=O)c3ccc(OC)c(F)c3)C2)cc1 (centres undefined)
Cc1sc2ncnc(NC3CCN(Cc4ccccc4)CC3)c2c1C
CCCCN(CC)CCNC(=O)c1cc2c(C)nc3ccccc3c2o1
O=C(NCCc1ccccn1)c1ccc(OC2CCN(CCc3ccccc3)CC2)cc1
Cc1ccccc1NC(=S)NCCc1ccccn1
NCCCn1c(C(=O)c2cc(Cl)c(N)c(Cl)c2)c2ccccc2[n+]1[O-]
COc1ccc(-c2nn(-c3ccccc3)cc2CNCc2cccnc2)c(F)c1
Cc1onc(-c2ccccc2)c1C(=O)NC(=S)NNC(=O)c1ccco1
COc1ccc(C(CNC(=O)c2ccc(S(=O)(=O)N(C)C)cc2)N(C)C)cc1 (centres undefined)
CCN1C(=O)c2cccc3c(S(=O)(=O)Nc4ccccc4OC)ccc1c23
CCOC(=O)C1CCCN(C(c2ccccn2)c2c(C)[nH]c3ccccc23)C1 (centres undefined)
COC(=O)c1ccccc1N=Nc1c(N)[nH][nH]c1=O
COc1ccc(C(CNCC(=O)Nc2ccccc2F)N(C)C)cc1 (centres undefined)
CCOC(=O)C1(CCOc2ccccc2)CCN(Cc2cnc(C)s2)CC1
O=C(c1sc2ccccc2c1Cl)N(Cc1ccco1)C1CCS(=O)(=O)C1 (centres undefined)
CCCCN(C)CCCNC(=O)CN1N=C(c2ccc(Cl)cc2)CCC1=O
CN(C)CCCN(C(=O)c1ccc(C(=O)c2ccccc2)cc1)c1nc2ccc(F)cc2s1
CN(CCc1nc2ccc(Cl)cc2[nH]1)Cc1nc(CC2CC2)no1
Fc1ccc(C(c2nnnn2Cc2cccs2)N2CCN(C3CCCCC3)CC2)cc1 (centres undefined)
COc1ccc(C2Nc3ccccc3C(=O)N2Cc2ccco2)cc1COc1ccc(NC(C)=O)cc1 (centres undefined)
O=C(NCCCN1CCN(CCCNC(=O)c2ccc3c(c2)OCO3)CC1)c1ccc2c(c1)OCO2
